Reference: EPA's CvTdb concentration-time database

Key:
rat [1] = assay: concentration in blood after dosing; conditions: dosed: 1,3-butadiene, inhalation, duration: 6 hr, Sprague Dawley
human [2] = assay: concentration in expired air after dosing; negative times count back from the end of exposure; conditions: dosed: 1,3-butadiene, 5 ppm, inhalation, duration: 120 min
Summary of the method: (§1)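 Points were largely digitised from plot screenshots with WebPlotDigitizer or otherwise copied from tables, and they remain in the units each source reported. They come from published in vivo toxicokinetic studies and two structured collections. Sampling and analytical methods follow each source and were often not reported.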

human [3] = assay: concentration in blood after dosing; conditions: dosed: tert-amyl methyl ether
Summary of the method: as §1

human [4] = assay: concentration in blood after dosing; negative times count back from the end of exposure; conditions: dosed: tert-amyl methyl ether, inhalation, duration: 4 hr, male
Summary of the method: as §1

rat [5] = assay: concentration in lung after dosing; conditions: dosed: benzo[a]pyrene, inhalation, duration: 4 hr, F344
rat [6] = assay: concentration in plasma after dosing; conditions: dosed: benzo[a]pyrene, inhalation, duration: 4 hr, F344
human [7] = assay: amount in urine after dosing (umol); conditions: dosed: tert-amyl methyl ether
Summary of the method: as §1

rat [8] = assay: amount in urine after dosing (umol); conditions: dosed: tert-amyl methyl ether, 38.4 ppm, inhalation, duration: 4 hr, F344 (Harlan Winkelmann)

C=CC=C [1,3-butadiene]
Conditions | concentration in blood [nM] | concentration in expired air [ppm]
human [2], -0.1653 h, during exposure | – | 4.58
human [2], -0.3284 h, during exposure | – | 4.31
human [2], -0.6614 h, during exposure | – | 4.14
human [2], -0.8313 h, during exposure | – | 3.79
human [2], -0.9977 h, during exposure | – | 3.77
human [2], -1.168 h, during exposure | – | 4.56
human [2], -1.331 h, during exposure | – | 4.38
human [2], -1.501 h, during exposure | – | 3.62
human [2], -1.67 h, during exposure | – | 4.25
human [2], -1.834 h, during exposure | – | 3.95
rat [1], 1.898 h, 63 ppm | 1290 | –
rat [1], 1.898 h, 616 ppm | 15300 | –
rat [1], 1.898 h, 1249 ppm | 31200 | –
rat [1], 2.9 h, 63 ppm | 1400 | –
rat [1], 2.9 h, 616 ppm | 17200 | –
rat [1], 2.9 h, 1249 ppm | 35400 | –
rat [1], 3.895 h, 63 ppm | 1250 | –
rat [1], 3.895 h, 616 ppm | 16500 | –
rat [1], 3.903 h, 1249 ppm | 38700 | –
rat [1], 5.893 h, 616 ppm | 18500 | –
rat [1], 5.901 h, 63 ppm | 1260 | –
rat [1], 5.901 h, 1249 ppm | 39600 | –
rat [1], 5.931 h, 1249 ppm | 9110 | –
rat [1], 5.962 h, 1249 ppm | 6000 | –
rat [1], 5.977 h, 63 ppm | 342 | –
rat [1], 5.993 h, 616 ppm | 4050 | –
rat [1], 6.016 h, 1249 ppm | 7440 | –
rat [1], 6.077 h, 63 ppm | 286 | –
rat [1], 6.092 h, 616 ppm | 2800 | –
rat [1], 6.092 h, 1249 ppm | 4210 | –
rat [1], 6.176 h, 1249 ppm | 4260 | –
rat [1], 6.184 h, 616 ppm | 3100 | –
rat [1], 6.23 h, 63 ppm | 198 | –
rat [1], 6.314 h, 63 ppm | 181 | –
rat [1], 6.329 h, 616 ppm | 2350 | –
rat [1], 6.391 h, 63 ppm | 101 | –

human [2]
Conditions | concentration in expired air [ppm]
0.1234 h | 0.329
0.1404 h | 0.298
0.1642 h | 0.278
0.1948 h | 0.278
0.2288 h | 0.267
0.2661 h | 0.267
0.3375 h | 0.226
0.402 h | 0.206
0.436 h | 0.185
0.4734 h | 0.175
0.5006 h | 0.144
0.5447 h | 0.144
0.6059 h | 0.144
0.6602 h | 0.123
0.701 h | 0.123
0.7588 h | 0.103
0.8029 h | 0.103
0.8505 h | 0.0823
0.9049 h | 0.0823
16 s | 4.55
77 s | 0.782
126 s | 0.535
200 s | 0.473
249 s | 0.35
334 s | 0.37

CCC(C)(C)OC [tert-amyl methyl ether]
human [3], inhalation, duration: 4 hr
Conditions | concentration in blood [nM]
0 h, 3.8 ppm | 589
2.022 h, 3.8 ppm | 208
2.034 h, 38.4 ppm | 1350
3.985 h, 38.4 ppm | 801
4.008 h, 3.8 ppm | 139
6.018 h, 38.4 ppm | 611
6.02 h, 3.8 ppm | 111
7.969 h, 38.4 ppm | 438
9.976 h, 38.4 ppm | 225
10.01 h, 3.8 ppm | 85
12.01 h, 38.4 ppm | 183
12.05 h, 3.8 ppm | 73.7
99 s, 38.4 ppm | 4500

Conditions | concentration in blood [nM]
human [3], 1.016 h, 15 mg, oral | 145
human [3], 1.043 h, 5 mg, oral | 60.8
human [3], 2.059 h, 15 mg, oral | 70.2
human [3], 2.113 h, 5 mg, oral | 29.4
human [3], 3.073 h, 5 mg, oral | 13.9
human [3], 4.009 h, 15 mg, oral | 33
human [3], 4.034 h, 5 mg, oral | 9.2
human [3], 6.041 h, 15 mg, oral | 19.9
human [3], 6.064 h, 5 mg, oral | 6.34
human [3], 8.046 h, 15 mg, oral | 16.9
human [3], 8.067 h, 5 mg, oral | 3.85
human [3], 9.995 h, 15 mg, oral | 9.91
human [3], 10.04 h, 5 mg, oral | 3.13
human [3], 12 h, 15 mg, oral | 4.16
human [4], -0.981 h, 15 ppm, during exposure | 3580
human [4], -1.895 h, 15 ppm, during exposure | 3490
human [4], -3.022 h, 15 ppm, during exposure | 1710
human [4], -4 h, 15 ppm, during exposure | 6.05

human [4], 15 ppm
Conditions | concentration in blood [nM]
0.7676 h | 2300
1.198 h | 1900
2.571 h | 1140
7.198 h | 344
19.78 h | 86.8
338 s | 4220

Oc1ccc2cc3ccc4cccc5ccc(c2c1)c3c45 [9-hydroxy benzo[a]pyrene]
Conditions | concentration in lung, 0.05 h [ng/mL] | concentration in lung, 1 h [ng/mL] | concentration in lung, 2 h [ng/mL] | concentration in lung, 4 h [ng/mL] | concentration in plasma, 0.5 h [ng/mL] | concentration in plasma, 1 h [ng/mL] | concentration in plasma, 2 h [ng/mL] | concentration in plasma, 4 h [ng/mL]
rat [5], 0.1 mg/m^3, female | 0.389 | 3.61 | 0.814 | 0.209 | – | – | – | –
rat [5], 0.1 mg/m^3, male | 0.387 | 3.82 | 1.62 | 0.206 | – | – | – | –
rat [5], 1 mg/m^3, female | 11.8 | 15.5 | 14.6 | 1.6 | – | – | – | –
rat [5], 1 mg/m^3, male | 4.34 | 14.2 | 4.36 | 2.55 | – | – | – | –
rat [5], 2.5 mg/m^3, female | 23.9 | 52.2 | 12.3 | 1.49 | – | – | – | –
rat [5], 2.5 mg/m^3, male | 21.7 | 48.1 | 8.15 | 3.18 | – | – | – | –
rat [6], 0.1 mg/m^3, female | – | – | – | – | 0.0614 | 0.243 | 0.122 | 0.00678
rat [6], 0.1 mg/m^3, male | – | – | – | – | 0.1 | 0.302 | 0.102 | 0.0105
rat [6], 1 mg/m^3, female | – | – | – | – | 0.339 | 5.95 | 0.303 | 0.00674
rat [6], 1 mg/m^3, male | – | – | – | – | 0.606 | 8.58 | 0.97 | 0.00272
rat [6], 2.5 mg/m^3, female | – | – | – | – | 4.93 | 29.3 | 5.63 | 0.276
rat [6], 2.5 mg/m^3, male | – | – | – | – | 5.6 | 33.1 | 7.14 | 0.363

CCC(C)(C)O [tert-amyl alcohol]
Conditions | amount in urine | concentration in blood [nM]
human [3], 0.9886 h, 15 mg, oral | – | 972
human [3], 1.015 h, 5 mg, oral | – | 445
human [3], 2.032 h, 15 mg, oral | – | 777
human [3], 2.058 h, 5 mg, oral | – | 340
human [3], 3.046 h, 5 mg, oral | – | 276
human [3], 3.982 h, 15 mg, oral | – | 540
human [3], 4.006 h, 5 mg, oral | – | 220
human [3], 6.037 h, 5 mg, oral | – | 155
human [3], 6.041 h, 15 mg, oral | – | 355
human [3], 8.046 h, 15 mg, oral | – | 254
human [3], 8.067 h, 5 mg, oral | – | 111
human [3], 9.995 h, 15 mg, oral | – | 177
human [3], 10.02 h, 5 mg, oral | – | 86.5
human [3], 12.03 h, 15 mg, oral | – | 101
human [3], 12.05 h, 5 mg, oral | – | 67.4
human [4], -1.062 h, 15 ppm, during exposure | – | 4030
human [4], -1.113 h, 50 ppm, during exposure | – | 11900
human [4], -1.922 h, 15 ppm, during exposure | – | 3520
human [4], -1.944 h, 50 ppm, during exposure | – | 5580
human [4], -3.049 h, 15 ppm, during exposure | – | 1700
human [4], -3.146 h, 50 ppm, during exposure | – | 6060
human [4], -3.999 h, 50 ppm, during exposure | – | 10
human [4], -4 h, 15 ppm, during exposure | – | 6
human [7], 0 h, 5 mg, oral | 0.00166 | –
human [7], 0 h, 15 mg, oral | 0.00586 | –
human [7], 6.182 h, 15 mg, oral | 0.181 | –
human [7], 6.2 h, 5 mg, oral | 0.176 | –
human [7], 11.93 h, 15 mg, oral | 0.0638 | –
human [7], 11.99 h, 5 mg, oral | 0.0598 | –
human [7], 17.98 h, 15 mg, oral | 0.0106 | –
human [7], 18.09 h, 5 mg, oral | 0.0183 | –

inhalation, duration: 4 hr
Conditions | amount in urine | concentration in blood [nM]
human [3], 2.005 h, 3.8 ppm | – | 816
human [3], 2.034 h, 38.4 ppm | – | 7740
human [3], 3.957 h, 38.4 ppm | – | 6550
human [3], 3.966 h, 3.8 ppm | – | 480
human [3], 6.018 h, 38.4 ppm | – | 5900
human [3], 7.942 h, 38.4 ppm | – | 4140
human [3], 9.948 h, 38.4 ppm | – | 3160
human [3], 11.98 h, 38.4 ppm | – | 2850
human [3], 23.91 h, 38.4 ppm | – | 835
human [3], 78 s, 3.8 ppm | – | 960
human [3], 99 s, 38.4 ppm | – | 9530
human [7], 0.144 h, 38.4 ppm | 1.36 | –
human [7], 5.941 h, 3.8 ppm | 0.345 | –
human [7], 6.198 h, 38.4 ppm | 2.11 | –
human [7], 12.1 h, 3.8 ppm | 0.143 | –
human [7], 12.11 h, 38.4 ppm | 1.74 | –
human [7], 17.91 h, 3.8 ppm | 0.0476 | –
human [7], 18.16 h, 38.4 ppm | 0.992 | –
human [7], 24.21 h, 38.4 ppm | 0.62 | –
human [7], 30.05 h, 38.4 ppm | 0.248 | –
human [7], 36.11 h, 38.4 ppm | 0.372 | –
human [7], 248 s, 3.8 ppm | 0.119 | –

rat [8]
Conditions | amount in urine
5.91 h | 0.0178
11.97 h | 0.0273
17.83 h | 0.0115
23.9 h | 0.0462

human [4]
Conditions | concentration in blood [nM]
0.6509 h, 50 ppm | 17000
0.7385 h, 15 ppm | 4840
1.158 h, 50 ppm | 16000
1.169 h, 15 ppm | 4710
2.413 h, 50 ppm | 13400
2.567 h, 15 ppm | 4380
6.871 h, 50 ppm | 7280
7.192 h, 15 ppm | 2200
19.71 h, 50 ppm | 1840
19.75 h, 15 ppm | 597
141 s, 15 ppm | 5450
